pIC50: −log10 of the molar value. Converted amounts (≈) assume the structure as drawn. The source made the active and inactive calls. The rule behind the calls is not given here.
Assays:
[1] = system: Mycobacterium tuberculosis; assay: Antimicrobial activity against Mycobacterium tuberculosis H37Rv after 7 days by BacTiter-Glo assay; type: functional, organism-based; conditions: 168 h
Method in brief: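 H37Rv in 384-well format, 10-point dose response, compounds serially diluted 1:2 from 100 thru 0.195 (top of range); DMSO carrier as 100% growth control, high amikacin as background, lower amikacin (MIC-approximating) control. After 7 days, equilibrated to room temperature, BacTiter-Glo added, 20 min at room temperature, luminescence (ATP) read.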

[2] = Cytotoxicity against mouse J774 cells assessed as cell viability at 10-fold below MIC relative to control; type: cell-based; conditions: read-out: Activity
Method in brief: (§1)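 Uninfected J774 macrophages run in parallel to the infection assay (RPMI 1640, 1% FBS, 37 °C, 5% CO2), exposed to the same three concentrations (mid bracketing primary-screen MIC, ten-fold below and above); MTT proliferation read-out reported as percent viability.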

[3] = Cytotoxicity against mouse J774 cells assessed as cell viability at 10-fold above MIC relative to control; type: cell-based; conditions: read-out: Activity; method in brief: as §1
[4] = Cytotoxicity against mouse J774 cells assessed as cell viability at MIC relative to control; type: cell-based; conditions: read-out: Activity; method in brief: as §1
[5] = system: Mycobacterium tuberculosis; assay: Antimicrobial activity against Mycobacterium tuberculosis H37Rv SRI 1345 infected in mouse J774 cells assessed as intracellular growth inhibition at 10-fold above MIC after 7 days relative to control; type: functional
Method in brief: (§2)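 Murine J774 cells in RPMI 1640 + L-glutamine/FBS, 37 °C, 5% CO2; seeded 2.0 × 10^5 per well in 10% FBS, overnight, then 1% FBS to halt division. After 24 h infected with H37Rv at MOI 5 for 4 h, washed; drug at three concentrations (mid bracketing primary-screen MIC, ten-fold below and above) for 7 days. SDS lysis, DNase, plating on 7H10 for CFU; log reduction day 0 to day 7; duplicates, rifampin control.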

[6] = system: Mycobacterium tuberculosis; assay: Antimicrobial activity against Mycobacterium tuberculosis H37Rv SRI 1345 incubated for 7 days under anaerobic condition followed by exposure to gaseous condition measured after 7 days by low-oxygen recovery assay; type: functional, organism-based
Method in brief: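 Microplates set up as for MIC testing, then held anaerobically (automated jar gassing) 7 days at 37 °C, moved to ambient air with 5% CO2 for 7 days; wells scored visually for turbidity/clearing. Result = lowest concentration visually inhibiting growth. Duplicates with sterility, growth and rifampin or isoniazid controls.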

[7] = system: Mycobacterium tuberculosis; assay: Antimicrobial activity against Mycobacterium tuberculosis H37Rv SRI 1345 assessed as growth inhibition at MIC after 7 days by broth microdilution assay relative to control; type: functional
Method in brief: (§3)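 Broth microdilution per CLSI in Middlebrook 7H9 + OADC; ten two-fold dilutions; inoculum targeted 1.0 × 10^6 CFU/mL M. tuberculosis; 37 °C, ~90% humidity, 7 days. Wells scored visually for turbidity, partial or complete clearing; MIC = lowest concentration visually inhibiting growth; percent inhibition at the MIC also recorded. Duplicates; rifampin or isoniazid positive control, medium-only and organism-only controls.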

[8] = system: Mycobacterium tuberculosis; assay: Antimicrobial activity against Mycobacterium tuberculosis H37Rv SRI 1345 infected in mouse J774 cells assessed as intracellular growth inhibition at 10-fold below MIC after 7 days relative to control; type: functional; method in brief: as §2
[9] = system: Mycobacterium tuberculosis; assay: Antimicrobial activity against Mycobacterium tuberculosis H37Rv SRI 1345 infected in mouse J774 cells assessed as intracellular growth inhibition at MIC after 7 days relative to control; type: functional; method in brief: as §2
[10] = system: Mycobacterium tuberculosis; assay: Antimicrobial activity against Mycobacterium tuberculosis H37Rv SRI 1345 incubated for 7 days under aerobic condition by low-oxygen recovery assay; type: functional, organism-based
[11] = system: Mycobacterium tuberculosis; assay: Antimicrobial activity against Mycobacterium tuberculosis H37Rv SRI 1345 assessed as growth inhibition after 7 days by broth microdilution assay; type: functional; conditions: H37Rv SRI 1345, 168 h; method in brief: as §3
[12] = system: Mycobacterium tuberculosis; assay: Bactericidal activity against Mycobacterium tuberculosis H37Rv SRI 1345 after 18 to 24 hrs; type: functional; conditions: for MBC: Mycobacterium tuberculosis, H37Rv SRI 1345, read-out: MBC99.9
Method in brief: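 Following MIC testing, diluted aliquots from wells lacking macroscopic growth plated on Middlebrook 7H10 agar, 16–21 days at 37 °C, colonies counted. MBC = lowest concentration giving 99.9% kill over the MIC period (18–24 h); >40 colonies taken as rejection value; uncountable plates reported TNTC.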

In the case of `O=C1c2ccccc2-c2nc3ccc(Cl)cc3c(-c3ccccc3)c21`, the pIC50 [1] was less than 4.00 and the IC90 [1] was greater than 100 µM.
Work on `CCc1nc(N)nc(N)c1-c1ccc(Cl)cc1` [PYRIMETHAMINE] yielded a pIC50 [1] of 5.30 and an IC90 [1] of 5 µM.
Compound `O=[N+]([O-])c1ccc2nc3c(c(-c4ccccc4)c2c1)CCCC3` has a viability [2] of 67%, a viability [3] of 25% and a viability [4] of 63%. For the same compound, the pIC50 [1] was 4.35, the IC90 [1] was greater than 100 µM and the “fold change (FC)” value [5] was 1.72. The Activity [6] was “Active”, the “growth inhibition (GI)” value [7] was 52% and the “fold change (FC)” value [8] was 1.8. The “fold change (FC)” value [9] was 1.25, the Activity [10] was “Active” and the MIC [11] was 12.5 µg/mL (≈ 41.1 µM).
Work on `NCC[C@H](O)C(=O)N[C@@H]1C[C@H](N)[C@@H](O[C@H]2O[C@H](CN)[C@@H](O)[C@H](O)[C@H]2O)[C@H](O)[C@H]1O[C@H]1O[C@H](CO)[C@@H](O)[C@H](N)[C@H]1O` [AMIKACIN] yielded a pIC50 [1] of 7.15 and an IC90 [1] of 0.08 µM.
For `CC[C@@H](CO)NCCN[C@@H](CC)CO` [ETHAMBUTOL], the pIC50 [1] was greater than 5.81 and the IC90 [1] was 32.8 µM.
Work on `NNC(=O)c1ccncc1` [ISONIAZID] yielded a pIC50 [1] of 6.74 and an IC90 [1] of 0.29 µM.
With `Clc1ccc2nc3c(c(-c4ccccc4)c2c1)CCCCC3` the pIC50 [1] was less than 4.00 and the IC90 [1] was greater than 100 µM.
`O=C1c2ccccc2-c2nc3ccc([N+](=O)[O-])cc3c(-c3ccccc3)c21` gave a pIC50 [1] of less than 4.00 and an IC90 [1] greater than 100 µM.
`O=[N+]([O-])c1ccc2nc3c(c(-c4ccccc4)c2c1)CCCCC3` showed a viability [2] of 82%, a viability [3] of less than 10% and a viability [4] of 79%. For the same compound, the pIC50 [1] was 4.21, the IC90 [1] was 95.4 µM and the “fold change (FC)” value [5] was 1.41. The Activity [6] was “Active”, the “growth inhibition (GI)” value [7] was 76% and the “fold change (FC)” value [8] was 1.24. For the same compound, the “fold change (FC)” value [9] was 1.19, the Activity [10] was “Active” and the MIC [11] was 75 µg/mL (≈ 236 µM).
With `CO[C@H]1/C=C/O[C@@]2(C)Oc3c(C)c(O)c4c(O)c(c(/C=N/N5CCN(C)CC5)c(O)c4c3C2=O)NC(=O)/C(C)=C\C=C\[C@H](C)[C@H](O)[C@@H](C)[C@@H](O)[C@@H](C)[C@H](OC(C)=O)[C@@H]1C` [RIFAMPIN] the viability [2] was 82%, the viability [3] was 78% and the viability [4] was 86%. For the same compound, the CFU [12] was 39, the MBC [12] was 1.56 µg/mL (≈ 1.9 µM) and the pIC50 [1] was 7.70. The IC90 [1] was 0.02 µM, the “fold change (FC)” value [5] was 1.85 and the “growth inhibition (GI)” value [7] was 65%. The “fold change (FC)” value [8] was 0.46, the “fold change (FC)” value [9] was 1.83 and the MIC [11] was 0.049 µg/mL (≈ 0.0595 µM).
In the case of `CC1(C)CC(=O)c2c(nc3ccc([N+](=O)[O-])cc3c2-c2ccccc2)C1`, the pIC50 [1] was less than 4.00 and the IC90 [1] was greater than 100 µM.
`CC1(C)CC(=O)c2c(nc3ccc(Cl)cc3c2-c2ccccc2)C1` gave a pIC50 [1] of less than 4.00 and an IC90 [1] greater than 100 µM.
With `Clc1ccc2nc3c(c(-c4ccccc4)c2c1)Cc1ccccc1-3` the pIC50 [1] was less than 4.00 and the IC90 [1] was greater than 100 µM.
For `Clc1ccc2nc3c(c(-c4ccccc4)c2c1)CCCC3`, the pIC50 [1] was less than 4.00 and the IC90 [1] was greater than 100 µM.
`Clc1ccc2nc3c(c(-c4ccccc4)c2c1)CCC3` gave a viability [2] of 86%, a viability [3] of less than 10% and a viability [4] of 79%. For the same compound, the CFU [12] was 0, the MBC [12] was 50 µg/mL (≈ 179 µM) and the pIC50 [1] was 4.13. For the same compound, the IC90 [1] was greater than 100 µM, the “fold change (FC)” value [5] was 3.12 and the Activity [6] was “Active”. For the same compound, the “growth inhibition (GI)” value [7] was 88%, the “fold change (FC)” value [8] was 1 and the “fold change (FC)” value [9] was 1.82. For the same compound, the Activity [10] was “Active” and the MIC [11] was 12.5 µg/mL (≈ 44.7 µM).
For `N[C@@H]1CONC1=O` [CYCLOSERINE], the pIC50 [1] was 4.90 and the IC90 [1] was 13.5 µM.
`Clc1ccc2nc3c(c(-c4ccccc4)c2c1)-c1ccccc1C3` showed a pIC50 [1] of less than 4.00 and an IC90 [1] greater than 100 µM.
In the case of `O=[N+]([O-])c1ccc2nc3c(c(-c4ccccc4)c2c1)Cc1ccccc1-3`, the pIC50 [1] was less than 4.00 and the IC90 [1] was greater than 100 µM.

— ChEMBL document CHEMBL3112573, “Design, synthesis and evaluation of acridine and fused-quinoline derivatives as potential anti-tuberculosis agents” (Eur J Med Chem, 2014)
